Measurements published in publication PMC7906539 (Medicinal chemistry research : an international journal for …, 2020).
Values after ≈ are worked out from the molar mass of the structure shown. “Also recorded” adds a separate entry of the source.

What was measured:
[1] = system: mHtt toxicity in PC12 cells; assay: Protection against mHtt toxicity in neuronal cell model for HD; assay type: cell-based; settings: three different concentrations
Outline: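 Each experiment run at least three times; values reported as mean ± standard error of the mean.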

PAMPA permeability = assay type: in vitro ADME
[2] = system: calcium/CaM-dependent kinase 2γ (CaMK2γ); assay: CaM-dependent kinase assay; assay type: biochemical, Human; settings: single concentration of 100 μM, in the presence of CaM
Outline: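 ADP-Glo reaction with CaMK2γ (12 ng), 25 μM ATP and Autocamtide-2 substrate, carried out with CaM present. Test compound is at a single 100 μM from DMSO; incubation 60 min at room temperature. Luminescent readout gives percent enzyme activity relative to the reaction without compound. Run three times with at least two replicates per experiment; mean ± SEM.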

Kinetic solubility = assay type: physicochemical
[3] = target: death-associate protein kinase 1 (DAPK1) (Homo sapiens, UniProt P53355); assay: CaM-dependent kinase assay; assay type: biochemical; settings: single concentration of 100 μM, in the presence of CaM
Outline: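 Recombinant DAPK1 (25 ng), run with ADP-Glo at 5 μM ATP with native swine myelin basic protein as substrate, in the presence of CaM. Test compound is added at a single 100 μM (DMSO) and reacted 60 min at room temperature. Luminescence is read, and activity is expressed as percent of the no-compound reaction. Three experiments, ≥2 replicates each; mean ± SEM.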

[4] = target: His-mHtt and GST-CaM (CaM–mHtt interaction) (Homo sapiens, UniProt P0DP23+P42858); assay: CaM/mHtt AlphaScreen binding assay; settings: read-out: AlphaScreen CaM–mHtt, IC50; triplicate
Outline: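 His-mHtt (10 nM) preincubated 30 min with test compound, then GST-CaM (10 nM) added for 60 min at room temperature. Ni-chelate acceptor (10 μg/mL) and glutathione donor beads (15 μg/mL) are added for 2 h, then Alpha counts are read. Final 300–0.002 μM, triplicate; % inhibition normalized to DMSO controls.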

SH-SY5Y cells = assay: Cytotoxicity assay; assay type: cell-based; settings: SH-SY5Y cells, 24 h incubation, CellTiter-Glo
Outline: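 SH-SY5Y cells seeded at 6000/well in 1:1 EMEM/F12 with 10% FBS. Exposure 24 h at 37 °C, then CellTiter-Glo luminescence read. Percent cytotoxicity normalized to DMSO controls.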

His-mHtt and GST-CaM (CaM–mHtt interaction), sequence (P42858 whole entry, one chain of several): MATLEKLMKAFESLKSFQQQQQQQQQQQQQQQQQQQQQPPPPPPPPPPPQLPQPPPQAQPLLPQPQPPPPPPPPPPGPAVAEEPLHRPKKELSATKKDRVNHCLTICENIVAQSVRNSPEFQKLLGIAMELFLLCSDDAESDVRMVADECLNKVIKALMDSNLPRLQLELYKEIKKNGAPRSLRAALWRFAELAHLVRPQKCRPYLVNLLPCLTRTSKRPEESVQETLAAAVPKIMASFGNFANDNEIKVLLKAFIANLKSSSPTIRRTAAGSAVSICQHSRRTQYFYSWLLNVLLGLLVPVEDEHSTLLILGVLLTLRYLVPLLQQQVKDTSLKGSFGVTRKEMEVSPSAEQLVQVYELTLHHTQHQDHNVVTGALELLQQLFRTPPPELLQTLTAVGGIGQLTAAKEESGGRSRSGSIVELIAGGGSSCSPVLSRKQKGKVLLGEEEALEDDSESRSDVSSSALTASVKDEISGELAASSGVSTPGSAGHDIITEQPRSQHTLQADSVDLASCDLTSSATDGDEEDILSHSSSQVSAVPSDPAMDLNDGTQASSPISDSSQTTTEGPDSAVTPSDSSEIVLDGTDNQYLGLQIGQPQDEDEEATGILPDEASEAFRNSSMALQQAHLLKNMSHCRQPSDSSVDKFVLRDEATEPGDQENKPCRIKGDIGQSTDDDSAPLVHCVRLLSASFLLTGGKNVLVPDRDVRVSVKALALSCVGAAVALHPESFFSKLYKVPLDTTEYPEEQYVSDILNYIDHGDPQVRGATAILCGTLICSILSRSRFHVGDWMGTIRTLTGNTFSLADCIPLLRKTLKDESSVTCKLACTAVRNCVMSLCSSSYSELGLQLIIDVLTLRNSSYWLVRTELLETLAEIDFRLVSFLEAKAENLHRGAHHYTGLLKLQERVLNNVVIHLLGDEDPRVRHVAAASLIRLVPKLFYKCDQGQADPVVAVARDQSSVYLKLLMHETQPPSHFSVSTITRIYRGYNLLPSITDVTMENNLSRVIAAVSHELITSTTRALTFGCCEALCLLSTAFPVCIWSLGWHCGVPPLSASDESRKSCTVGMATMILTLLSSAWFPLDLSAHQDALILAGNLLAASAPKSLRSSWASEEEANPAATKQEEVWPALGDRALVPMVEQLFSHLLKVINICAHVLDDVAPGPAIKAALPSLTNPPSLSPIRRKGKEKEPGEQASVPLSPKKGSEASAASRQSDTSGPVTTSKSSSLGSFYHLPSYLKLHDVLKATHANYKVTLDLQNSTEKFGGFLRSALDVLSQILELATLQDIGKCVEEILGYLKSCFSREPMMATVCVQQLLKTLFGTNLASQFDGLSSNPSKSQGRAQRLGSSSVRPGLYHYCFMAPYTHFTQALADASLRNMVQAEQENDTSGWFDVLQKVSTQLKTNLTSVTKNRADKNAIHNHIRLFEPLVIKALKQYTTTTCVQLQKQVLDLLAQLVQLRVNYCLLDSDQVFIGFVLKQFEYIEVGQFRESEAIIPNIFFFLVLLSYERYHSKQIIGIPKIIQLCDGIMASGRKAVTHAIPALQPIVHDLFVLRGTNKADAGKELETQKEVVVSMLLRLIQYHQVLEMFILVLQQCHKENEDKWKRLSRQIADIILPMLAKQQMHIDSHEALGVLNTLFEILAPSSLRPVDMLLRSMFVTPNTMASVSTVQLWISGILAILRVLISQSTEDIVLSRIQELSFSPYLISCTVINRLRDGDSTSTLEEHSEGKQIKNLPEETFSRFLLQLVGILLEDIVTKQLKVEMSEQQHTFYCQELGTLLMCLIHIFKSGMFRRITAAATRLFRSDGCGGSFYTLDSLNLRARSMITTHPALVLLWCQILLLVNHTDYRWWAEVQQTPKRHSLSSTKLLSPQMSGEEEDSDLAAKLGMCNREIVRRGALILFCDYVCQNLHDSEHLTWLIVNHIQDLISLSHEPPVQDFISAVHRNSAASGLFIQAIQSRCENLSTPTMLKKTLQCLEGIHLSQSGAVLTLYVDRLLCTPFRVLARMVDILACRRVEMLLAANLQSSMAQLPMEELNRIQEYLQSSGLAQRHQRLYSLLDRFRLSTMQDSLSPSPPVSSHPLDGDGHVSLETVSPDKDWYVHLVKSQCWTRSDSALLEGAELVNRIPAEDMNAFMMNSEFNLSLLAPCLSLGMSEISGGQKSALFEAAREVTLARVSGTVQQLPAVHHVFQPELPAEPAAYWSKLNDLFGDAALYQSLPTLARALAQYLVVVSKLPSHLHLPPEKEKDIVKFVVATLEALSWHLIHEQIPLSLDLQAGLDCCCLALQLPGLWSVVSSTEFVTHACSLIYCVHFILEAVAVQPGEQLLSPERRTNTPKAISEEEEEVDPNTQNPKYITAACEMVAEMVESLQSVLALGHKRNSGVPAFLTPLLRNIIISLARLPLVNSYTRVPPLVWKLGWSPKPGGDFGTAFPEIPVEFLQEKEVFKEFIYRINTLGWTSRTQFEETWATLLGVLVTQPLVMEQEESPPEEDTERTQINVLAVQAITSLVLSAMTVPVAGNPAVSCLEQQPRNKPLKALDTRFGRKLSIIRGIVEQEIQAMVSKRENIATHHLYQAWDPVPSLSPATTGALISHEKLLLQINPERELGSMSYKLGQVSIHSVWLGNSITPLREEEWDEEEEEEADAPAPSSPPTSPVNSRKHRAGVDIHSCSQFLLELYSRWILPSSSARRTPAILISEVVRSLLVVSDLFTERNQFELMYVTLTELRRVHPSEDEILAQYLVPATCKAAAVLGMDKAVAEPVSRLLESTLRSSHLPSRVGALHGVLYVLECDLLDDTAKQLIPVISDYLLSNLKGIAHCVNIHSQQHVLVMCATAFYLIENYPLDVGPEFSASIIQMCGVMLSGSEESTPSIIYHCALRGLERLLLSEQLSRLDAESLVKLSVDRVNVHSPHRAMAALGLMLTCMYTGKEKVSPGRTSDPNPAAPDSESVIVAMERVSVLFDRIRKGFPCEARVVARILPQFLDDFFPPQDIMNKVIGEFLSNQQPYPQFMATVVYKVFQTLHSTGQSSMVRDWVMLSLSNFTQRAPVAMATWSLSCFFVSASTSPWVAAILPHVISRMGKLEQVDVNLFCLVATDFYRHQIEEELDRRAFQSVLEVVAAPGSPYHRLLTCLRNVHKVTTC
death-associate protein kinase 1 (DAPK1), sequence (P53355 1-363): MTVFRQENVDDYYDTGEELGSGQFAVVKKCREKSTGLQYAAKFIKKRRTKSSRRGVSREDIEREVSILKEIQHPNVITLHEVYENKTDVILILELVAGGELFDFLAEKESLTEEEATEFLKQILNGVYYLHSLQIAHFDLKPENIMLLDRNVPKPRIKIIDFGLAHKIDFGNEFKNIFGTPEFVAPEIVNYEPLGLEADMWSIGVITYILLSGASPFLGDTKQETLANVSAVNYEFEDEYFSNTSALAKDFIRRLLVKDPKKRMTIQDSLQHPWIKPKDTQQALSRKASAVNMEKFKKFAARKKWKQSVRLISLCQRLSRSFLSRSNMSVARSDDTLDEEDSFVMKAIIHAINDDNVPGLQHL

C=C1CCN([C@@H](CC(C)C)C(=O)NCCc2ccc(Cl)c(Cl)c2)S(=O)(=O)c2ccccc21 [Compound 9h, (S)-N-(3,4-Dichlorophenethyl)-4-methyl-2-(5-methylene-1,1-dioxido-4,5-dihydrobenzo[f][1,2]thiazepin-2(3H)-yl) pentanamide]
Protection against mHtt toxicity (in words) [1]: barely measurable activity; also recorded: do not show protection; also recorded: did not show any significant effect
permeability (PAMPA assay) (PAMPA permeability): 0.76 ×10⁻⁶ cm/s
Inhibition of CaMK2γ enzyme activity (in words) [2]: statistically significant impact; also recorded: statistically significant effect on inhibition
kinetic solubility (Kinetic solubility): 0.6 µM (≈ 0.297 µg/mL)
Inhibition of DAPK1 enzyme activity (in words) [3]: but not DAPK1 activity
IC50 [4]: 0.55 µM
Cytotoxicity (SH-SY5Y cells, 24 h) (SH-SY5Y cells): >300 µM
